One series has as its system CCRF-CEM. Description: In vitro antitumor activity in CCRF-CEM culture of human leukemic lymphocytes. It is filed as functional. The settings on record: read-out: ID50 (the source's name). The gist of the method: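 CCRF-CEM human leukemic lymphoblasts were grown in suspension in Eagle's MEM with 10% fetal bovine serum and exposed to drug continuously for 48 h. ID50 is the concentration giving 50% reduction in growth relative to untreated control cultures.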

Series [1] in a line: Half-life time of the compound. The class given is ADME.
Series [2] in a line: % hydrolysis in 60 min.
Series [3] can be described thus: % hydrolysis in 60 min. The source holds these as a separate data set.
The next series deals with Mus musculus. Description: Compound was evaluated in vivo for antileukemic activity in B6D2F1 male mice. It is filed as functional. The gist of the method:
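P388 leukemia model, run essentially per NCI standard protocols: 10⁶ tumor cells injected ip into B6D2F1 male mice on day 0. Drug given ip once daily for 4 days starting day 1; highest dose tested 50 mg/kg per day. Read-out is percent increase in life span (ILS) versus untreated controls, with long-term survivors (>40 days) noted.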

On to `CCCCC(=O)OCC(=O)[C@]1(O)Cc2c(O)c3c(c(O)c2[C@@H](OC2CC(NC(=O)C(F)(F)F)C(O)C(C)O2)C1)C(=O)c1c(OC)cccc1C3=O` (some centres undefined), for which the IC50 with CCRF-CEM is 230 nM.
As for `COc1cccc2c1C(=O)c1c(O)c3c(c(O)c1C2=O)C[C@@](O)(C(=O)COC(=O)CC(NC(C)=O)C(=O)O)C[C@@H]3OC1CC(NC(=O)C(F)(F)F)C(O)C(C)O1` (some centres undefined), the IC50 in the series with CCRF-CEM worked out at 1000 nM. The compound also came in with a half-life in series [1] of 18 min.
The corresponding values for `COc1cccc2c1C(=O)c1c(O)c3c(c(O)c1C2=O)C[C@@](O)(C(=O)COC(=O)CCC(NC(C)=O)C(N)=O)C[C@@H]3OC1CC(NC(=O)C(F)(F)F)C(O)C(C)O1` (some centres undefined) are 120 nM and 24 min.
The compound `COc1cccc2c1C(=O)c1c(O)c3c(c(O)c1C2=O)C[C@@](O)(C(=O)COC(=O)C1CCCN1C(C)=O)C[C@@H]3OC1CC(NC(=O)C(F)(F)F)C(O)C(C)O1` (some centres undefined) registered a % hydrolysis at 1 h in the series “% hydrolysis in 60 min [2]” of 4%. The IC50 with CCRF-CEM amounted to 300 nM.
As for `COc1cccc2c1C(=O)c1c(O)c3c(c(O)c1C2=O)C[C@@](O)(C(=O)COC(=O)CCC(NC(C)=O)C(=O)O)C[C@@H]3OC1CC(NC(=O)C(F)(F)F)C(O)C(C)O1` (some centres undefined), the IC50 with CCRF-CEM was determined as 160 nM. Besides, in series [1], the half-life was 16 min.
In “% hydrolysis in 60 min [3]”, `COc1cccc2c1C(=O)c1c(O)c3c(c(O)c1C2=O)C[C@@](O)(C(=O)COC(=O)C(NC(C)=O)C(C)C)C[C@@H]3OC1CC(NC(=O)C(F)(F)F)C(O)C(C)O1` (some centres undefined) yielded a % hydrolysis at 1 h of 8%. The IC50 with CCRF-CEM was determined as 140 nM.
As to `COc1cccc2c1C(=O)c1c(O)c3c(c(O)c1C2=O)C[C@@](O)(C(=O)COC(=O)CNC(=O)c1ccccc1)C[C@@H]3OC1CC(NC(=O)C(F)(F)F)C(O)C(C)O1` (some centres undefined), the IC50 in the series with CCRF-CEM is 120 nM. Further, the half-life in series [1] came to 3.5 min.
For `COc1cccc2c1C(=O)c1c(O)c3c(c(O)c1C2=O)C[C@@](O)(C(=O)COC(=O)CNC(C)=O)C[C@@H]3OC1CC(NC(=O)C(F)(F)F)C(O)C(C)O1` (some centres undefined), the ILS in the series on Mus musculus was determined as 105%. Moreover, the IC50 with CCRF-CEM was found to be 140 nM. For the same compound, in series [1], the half-life came out at 10 min.
The corresponding values for `COc1cccc2c1C(=O)c1c(O)c3c(c(O)c1C2=O)C[C@@](O)(C(=O)COC(=O)C(CCSC)NC(C)=O)C[C@@H]3OC1CC(NC(=O)C(F)(F)F)C(O)C(C)O1` (some centres undefined) are 136%, 830 nM and 38 min.
In the series with Mus musculus, `COc1cccc2c1C(=O)c1c(O)c3c(c(O)c1C2=O)C[C@@](O)(C(=O)COC(=O)C(Cc1ccccc1)NC(C)=O)C[C@@H]3OC1CC(NC(=O)C(F)(F)F)C(O)C(C)O1` (some centres undefined) yielded an ILS of 173%. Besides, the IC50 with CCRF-CEM came out at 90 nM. The compound also came in with a half-life in series [1] of 14 min.
With `COc1cccc2c1C(=O)c1c(O)c3c(c(O)c1C2=O)C[C@@](O)(C(=O)COC(=O)C(CC(C)C)NC(C)=O)C[C@@H]3OC1CC(NC(=O)C(F)(F)F)C(O)C(C)O1` (some centres undefined), the IC50 in the series with CCRF-CEM amounted to 150 nM. For the same compound, the half-life in series [1] was found to be 65 min.
Turning to `COc1cccc2c1C(=O)c1c(O)c3c(c(O)c1C2=O)C[C@@](O)(C(=O)COC(=O)C(C)NC(C)=O)C[C@@H]3OC1CC(NC(=O)C(F)(F)F)C(O)C(C)O1` (some centres undefined), the ILS in the series with Mus musculus was 163%. The IC50 in the series with CCRF-CEM amounted to 150 nM. In addition, the half-life in series [1] is 18 min.
Take `COc1cccc2c1C(=O)c1c(O)c3c(c(O)c1C2=O)C[C@@](O)(C(=O)CO)C[C@@H]3O[C@H]1C[C@H](N)[C@H](O)[C@H](C)O1` [DOXORUBICIN]: the ILS in the series with Mus musculus amounted to 145%. Further, the IC50 with CCRF-CEM came to 30 nM.
